FN deposit inh: fibronectin deposition inhibition; 0.086% of 350,000 active; AH1F fibroblasts, Alexa488-fibronectin deposition fluorescence, overnight; AID 743247; inhibition, % at 12.6 µM;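 active = mean inhibition across replicates of 30% or more, regardless of how many single replicates reach that level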;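 also: positive control wells lacked labelled fibronectin entirely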
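Material: AH1F fibroblast monolayer depositing Alexa488-labelled fibronectin into matrix | Input: 10000 AH1F cells/well | Medium: DMEM plus 2% serum, read in PBS | Reagent: Alexa488-fibronectin, 24 nM final in well | Compound dosing: One dose per compound, pinned | Schedule: 1 h adhesion, overnight exposure | Measured by: Fluorescence at 485 nm excitation, 525 nm emission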
FGF22 binding: FGF22 (human) thermal shift binding | Q9HCT0 | recombinant FGF22 thermal shift, SYPRO orange fluorescence; percent of sucrose octasulfate shift, DMSO zero | activity (Tm shift, normalised), % at 9.99 µM | 1.5% of 340,000 active | AID 651658;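 active = mean Tm shift, scaled 0 neutral to 100 positive control, at about 1.3% or above, every replicate too, limit read from the data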
PGC1a acetyl inh: PGC1a acetylation modulation, inhibitor mode; U2OS PGC1a acetylation, AlphaScreen anti-acetyl-lysine; with virally co-expressed GCN5 acetyltransferase; inhibition, % at 15.6 µM; 0.17% of 350,000 active;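 active = every replicate shows inhibition of at least 40%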;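 also: 0% = neutral control wells and 100% = positive control wells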
SIRT5 block: sirtuin-5 (human) deacylase inhibition; inhibition, % at 15 µM; 1.1% of 330,000 active; Purified SirT5, succinyl-peptide AMC, trypsin-coupled fluorescence; in the data active = inhibition above about 15%
Target sequence (Q9NXA8 whole entry, looked up): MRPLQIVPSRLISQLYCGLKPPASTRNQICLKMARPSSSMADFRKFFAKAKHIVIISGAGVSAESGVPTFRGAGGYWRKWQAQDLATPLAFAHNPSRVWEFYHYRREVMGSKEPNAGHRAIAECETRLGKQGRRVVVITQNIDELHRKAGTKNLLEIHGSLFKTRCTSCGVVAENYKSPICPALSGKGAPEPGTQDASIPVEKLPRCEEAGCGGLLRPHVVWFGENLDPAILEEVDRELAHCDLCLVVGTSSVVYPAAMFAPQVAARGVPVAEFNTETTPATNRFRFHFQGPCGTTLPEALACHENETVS
ERAP1 inh: inhibitors of human ERAP1 aminopeptidase. inhibition, % at 10.7 µM. 0.15% of 340,000 active. recombinant ERAP1, Leu-AMC fluorescence, 60 min;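 active = mean replicate inhibition of at least 30%, or all replicates individually reaching that 30% level; inactive = mean below 30% and not every replicate reaching it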;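 also: 0% = neutral control wells and 100% = L-leucinethiol positive control wells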
An asterisk follows results filed as active; x = no result given. Hits are enriched below; roughly 2.2% of the tested compounds scored in any of these assays.

SMILES	FN deposit inh	FGF22 binding	PGC1a acetyl inh	SIRT5 block	ERAP1 inh
CCCNC(=O)C[C@H]1CC[C@@H]2[C@H](COC[C@@H](O)CN2C(=O)Nc2cccc(Cl)c2)O1	-11.5	-0.1	15.4	1.2	-7.7
COc1ccccc1Nc1nc2cc(C)ccc2cc1C#N	1.8	43.3*	0.7	0.9	-1.2
COc1ccc(S(=O)(=O)Nc2cccc3c2O[C@@H](CN(C)S(=O)(=O)c2c(C)noc2C)[C@H](C)CN([C@H](C)CO)C3=O)cc1	x	-0.5	-8.3	102.0*	-0.6
Fc1cccc(-c2ccc(C3[C@@H]4CN(Cc5cccnc5)C[C@H]3N4)cc2)c1 (stereo not given in full)	7.6	x	-36.6	-2.7	5.0
CN(C)CC(=O)N[C@@H]1CC[C@H](CCNC(=O)C2CCCC2)O[C@@H]1CO	x	0.3	12.9	1.6	-2.1
Cc1ccc(S(=O)(=O)N(C)C[C@@H]2OCCCC[C@@H](C)Oc3ccc(NC(=O)NC4CCCCC4)cc3C(=O)N([C@@H](C)CO)C[C@@H]2C)cc1	-0.1	-0.3	1.0	15.2*	-1.5
CNC[C@@H]1Oc2ccc(NC(=O)Cc3cn(C)c4ccccc34)cc2C(=O)N([C@@H](C)CO)C[C@@H]1C	3.0	x	x	x	x
COc1ccc(C#Cc2cnc3c(c2)C(=O)N([C@H](C)CO)C[C@H](C)[C@H](CN(C)S(=O)(=O)c2cccs2)O3)cc1OC	-5.5	0.2	-61.2	13.5	-0.4
CCCCn1c(=O)c(CC(C)=O)nc2ccccc21	-3.2	44.2*	-2.0	1.0	-3.0
Cc1ccc([C@@H]2CC=C(C(=O)O)[C@H](c3ccc(Br)cc3)N2S(=O)(=O)c2ccc(C)cc2)cc1	-0.8	-0.1	-3.0	4.3	x
CCn1c(=O)cc(SCC(=O)N2CCCCC2)c2ccccc21	1.4	x	-7.4	x	x
C=CCc1ccc(OCC(O)CN2CCc3ccccc3C2)c(OC)c1 (stereo not given)	2.4	-0.2	7.1	-5.8	-0.2
CC(=O)Nc1ccc(SC(Sc2ccc(NC(C)=O)cc2)c2ccccc2)cc1	-5.7	1.4*	6.2	-1.5	7.8
Cc1cccc(/C=N/Nc2cc(N3CCOCC3)nc(N3CCOCC3)n2)c1	35.6*	0.2	x	4.2	-3.0
O=C(O)c1ccccc1N1C(=O)C2C3CCC(C3)C2C1=O (stereo not given)	-4.9	-0.1	x	1.5	1.4
CC1=NN(c2ccc(Cl)c(C(=O)O)c2)C(=O)C1	3.1	0.0	x	-2.5	8.2
CCCCC(CCCCl)C(=O)Nc1ccccc1 (stereo not given)	-9.2	43.2*	x	-4.5	2.5
C/C(=N/NC(=O)c1cc(-c2ccc(Br)s2)[nH]n1)c1ccco1	0.0	1.4*	-8.9	-1.5	-3.2
CC(C)(C)C(=O)CNCC(=O)C(C)(C)C	11.4	0.7	9.9	24.6*	-0.2
COc1ccc(NC(=O)N(C)C[C@@H]2OCCCC[C@@H](C)Oc3ccc(NS(=O)(=O)c4c(C)noc4C)cc3C(=O)N([C@@H](C)CO)C[C@H]2C)cc1	x	-0.5	-18.9	x	x
O=C(COC(=O)c1cccs1)NCC1CCCCC1	8.3	43.4*	x	-2.0	0.2
Cc1cc(C(=O)CN2C(=O)C(=O)N(CC(C)C)C2=O)c(C)n1-c1ccccc1F	4.5	43.1*	-4.0	0.0	5.3
C[C@@H]1CN([C@H](C)CO)C(=O)c2cc(NS(=O)(=O)c3ccc(F)cc3)ccc2O[C@@H](C)CCCCO[C@@H]1CN(C)C(=O)CCC(F)(F)F	-1.5	-0.4	-9.9	3.8	1.9
Cc1ccc(S(=O)(=O)Nc2ccc3c(c2)C(=O)N([C@@H](C)CO)C[C@@H](C)[C@H](CN(C)S(=O)(=O)c2ccc(F)cc2)O3)cc1	x	-1.1	-8.4	8.1	-3.0
COc1cccc(S(=O)(=O)N(C)C[C@@H]2Oc3ncc(-c4cccc(C(F)(F)F)c4)cc3C(=O)N([C@H](C)CO)C[C@@H]2C)c1	6.6	-0.9	-0.8	19.7*	1.5
Cc1noc(C)c1NC(=O)NCC[C@@H]1CC[C@@H](NC(=O)c2ccncc2)[C@H](CO)O1	x	-0.5	-22.1	-0.5	0.3
C[C@H]1CN([C@@H](C)CO)C(=O)c2cc(C#CCN(C)C)cnc2O[C@H]1CN(C)S(=O)(=O)c1ccccc1	-0.1	x	1.8	63.3*	-2.7
C/C(=N/NC(=O)CSc1nc2ccccc2n1C)c1ccncc1	-7.0	43.2*	3.6	-4.6	0.9
O=C(CNCc1ccccc1)NCCCN1CCCC1=O	-1.8	-0.3	7.9	17.0*	-7.2
